In general, IC50 refers to the concentration that gives 50% inhibition. Read a high IC50 as weaker potency in that assay. The term Ki denotes a dissociation constant, usually derived from enzyme kinetics or from competition with a known ligand. Higher therefore signals weaker binding.

The source of these data is ChEMBL document CHEMBL3286322, “Synthesis and anti-cholinesterase activity of new 7-hydroxycoumarin derivatives” (Eur J Med Chem, 2014).

Calls of active or inactive are those of the source. The rule behind the calls is not given here.

Data set [1] is described as follows: Antioxidant activity assessed as ferric ion reducing activity using fe3+-TPTZ measured per gram of protein by FRAP assay. The format is functional. Summed up:
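Reducing power measured against a FRAP reagent prepared by mixing acetate buffer (pH 3.6), 10 mM TPTZ in 40 mM HCl, and 20 mM ferric chloride hexahydrate. Test compounds act as reductants, converting the ferric tripyridyl triazine complex to the blue ferrous form, which is read colorimetrically. The method follows Benzie and Strain.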

Data set [2] addresses T1, Acetylcholinesterase (Electrophorus electricus, UniProt O42275). The data set can be described thus: Inhibition of electric eel AChE using acetylthiocholine iodide as substrate by spectrophotometer analysis.
The next data set addresses Cholinesterase (Equus caballus, UniProt P81908). The data set can be described thus: Inhibition of equine serum BChE using butyrylthiocholine iodide as substrate by spectrophotometer analysis. The essentials: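 Compound stocks were made in DMSO/ethanol (1:9) and diluted to final concentrations with 0.1 M potassium phosphate buffer, pH 8.0. IC50 values are mean ± SE of three independent experiments.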

The target in data set [3] is T1, Acetylcholinesterase. The data set can be described thus: Inhibition of electric eel AChE using acetylthiocholine as substrate by Lineweavere-Burk plot. Summed up: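 Compound stocks were made in DMSO/ethanol (1:9) and diluted in 0.1 M potassium phosphate buffer, pH 8.0. Initial AChE velocity was measured at inhibitor levels of 0, 0.64, 1.27 and 2.55 across varied acetylthiocholine concentrations. Inhibition type was read from a Lineweaver–Burk plot, and Ki was calculated from a secondary plot.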

Data set [4] is described as follows: Cytotoxicity against rat PC12 cells at 1 to 10 uM. It counts as cell-based. Particulars: pc-12, 10 µM.
A short description of data set [5]: Neuroprotective activity in rat PC12 cells assessed as inhibition H2O2-induced reduction of cell viability at 1 to 10 uM after 24 hrs by MTT assay. It counts as functional, cell-based. Conditions: PC-12. Summed up: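 PC12 cells differentiated with NGF (50 ng/ml) in serum-free medium for 5 days, until neurite outgrowth was seen by microscopy. Cells were pre-incubated with compound at 1, 5 or 10 for 3 h, then exposed to H2O2 (300). Viability was expressed relative to the H2O2-only group. A reference compound was run at 5.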
On the technique in general: Tetrazolium assays rely on reduction of a dye to a coloured formazan, in cell work by metabolically active cells.

Data set [6] in a line: Neuroprotective activity in rat PC12 cells assessed as inhibition H2O2-induced reduction of cell viability at 5 uM after 24 hrs by MTT assay. Conditions: PC-12. The format is functional, cell-based. Summed up:
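PC12 cells were differentiated in serum-free medium with NGF (50 ng/ml) for 5 days until neurite outgrowth appeared. Cells were preincubated with compound at 1, 5 or 10 for 3 h, then challenged with H2O2 (300). Viability is expressed relative to the H2O2-treated group.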

Cholinesterase, sequence (P81908 whole entry): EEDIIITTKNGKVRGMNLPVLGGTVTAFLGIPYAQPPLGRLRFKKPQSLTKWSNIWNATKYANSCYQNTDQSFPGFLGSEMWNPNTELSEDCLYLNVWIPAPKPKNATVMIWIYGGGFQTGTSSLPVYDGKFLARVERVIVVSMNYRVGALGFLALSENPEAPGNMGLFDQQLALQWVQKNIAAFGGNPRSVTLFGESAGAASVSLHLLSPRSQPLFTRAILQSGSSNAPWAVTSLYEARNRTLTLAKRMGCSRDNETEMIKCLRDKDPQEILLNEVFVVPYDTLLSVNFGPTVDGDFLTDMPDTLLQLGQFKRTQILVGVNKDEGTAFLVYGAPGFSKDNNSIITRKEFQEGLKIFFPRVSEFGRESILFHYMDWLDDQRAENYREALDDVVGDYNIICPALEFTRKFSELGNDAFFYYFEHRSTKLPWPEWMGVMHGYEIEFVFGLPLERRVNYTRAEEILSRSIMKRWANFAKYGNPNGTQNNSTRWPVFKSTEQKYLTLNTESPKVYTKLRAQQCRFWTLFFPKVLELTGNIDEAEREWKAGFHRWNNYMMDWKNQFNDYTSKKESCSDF
T1 sequence (O42275 whole entry): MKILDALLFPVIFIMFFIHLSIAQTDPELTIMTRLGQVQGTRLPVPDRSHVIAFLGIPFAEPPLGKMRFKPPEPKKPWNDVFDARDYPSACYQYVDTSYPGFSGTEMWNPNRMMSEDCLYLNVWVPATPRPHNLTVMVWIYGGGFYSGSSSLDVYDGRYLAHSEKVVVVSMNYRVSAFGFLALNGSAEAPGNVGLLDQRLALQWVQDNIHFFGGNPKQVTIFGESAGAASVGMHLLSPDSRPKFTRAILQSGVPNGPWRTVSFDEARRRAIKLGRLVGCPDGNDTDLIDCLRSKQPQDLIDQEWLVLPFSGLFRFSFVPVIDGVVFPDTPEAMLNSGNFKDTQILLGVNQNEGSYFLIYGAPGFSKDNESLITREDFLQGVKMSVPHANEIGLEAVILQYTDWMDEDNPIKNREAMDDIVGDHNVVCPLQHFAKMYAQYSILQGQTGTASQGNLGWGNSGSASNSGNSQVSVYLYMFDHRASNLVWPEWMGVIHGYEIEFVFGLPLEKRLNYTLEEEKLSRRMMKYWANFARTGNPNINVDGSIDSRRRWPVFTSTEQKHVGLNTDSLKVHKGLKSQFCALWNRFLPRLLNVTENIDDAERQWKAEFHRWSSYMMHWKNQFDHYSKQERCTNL

Consider `Cc1cc(=O)oc2cc(OCCCC(=O)N3CCC(O)(c4ccc(Br)cc4)CC3)ccc12`, for which the Activity in data set [1] is 0.06 µmol. Moreover, the results for the IC50 against Acetylcholinesterase [2] and against Cholinesterase were 34.6 µM and 141 µM, respectively.
The like results for `O=C(CCCOc1ccc2ccc(=O)oc2c1)N1CCN(c2ccccc2O)CC1` were, in that order, 2.82 µmol, 7 µM and 280 µM.
The like results for `O=C(COc1ccc2ccc(=O)oc2c1)N1CCC(Cc2ccccc2)CC1` were, in that order, 0.05 µmol, 9.8 µM and 46 µM.
Consider `O=C1O[C@H]([C@@H](O)CO)C(O)=C1O`, for which, in data set [1], the Activity amounted to 7.26 µmol.
As to `Cc1cc(=O)oc2cc(OCCCC(=O)N3CCN(c4ccccc4O)CC3)ccc12`, the Activity in data set [1] is 2.01 µmol. Moreover, the values for the 50% inhibitory concentration (IC50) against Acetylcholinesterase [2] and at Cholinesterase were 6.2 µM and 184 µM, respectively.
Take `O=C(CCCOc1ccc2ccc(=O)oc2c1)N1CCN(c2ccc(Cl)c(Cl)c2)CC1`: the Activity in data set [1] was found to be 0.78 µmol. Besides, the 50% inhibitory concentration (IC50) against Acetylcholinesterase [2] came out at 26 µM; on Cholinesterase it was 80 µM.
On the same counts, the results for `Cc1cc(=O)oc2cc(OCCCC(=O)N3CCN(c4ccccc4F)CC3)ccc12` are 0.1 µmol, 16.4 µM and 29 µM.
On the same counts, the results for `O=C(COc1ccc2ccc(=O)oc2c1)N1CCN(c2ccccc2)CC1` are 1.94 µmol, 33 µM and 50 µM.
On the same counts, the results for `O=C(CCCOc1ccc2ccc(=O)oc2c1)N1CCN(c2ccccc2F)CC1` are 0.15 µmol, 6.9 µM and 15 µM.
For the molecule `COc1ccc(CCNC(=O)COc2ccc3ccc(=O)oc3c2)cc1OC`, in data set [1], the Activity came to 5.43 µmol. Moreover, the IC50 at Acetylcholinesterase [2] was found to be 74 µM; against Cholinesterase, 163 µM.
`Cc1cc(=O)oc2cc(OCCCC(=O)N3CCN(c4ccc(Cl)c(Cl)c4)CC3)ccc12`: in data set [1], the Activity is 0.05 µmol. In addition, the concentration for half-maximal inhibition (IC50) at Acetylcholinesterase [2] amounted to 4.38 µM; on Cholinesterase, 250 µM.
On the same counts, the results for `O=C(CCCOc1ccc2ccc(=O)oc2c1)N1CCC(Cc2ccccc2)CC1` are 1.61 µmol, 6.9 µM and 387 µM.
On the same counts, the results for `O=C(CCCOc1ccc2ccc(=O)oc2c1)N1CCN(c2ccc(F)cc2)CC1` are 1.37 µmol, 50 µM and 75 µM.
The like results for `O=C(COc1ccc2ccc(=O)oc2c1)N1CCN(c2ccccc2F)CC1` were, in that order, 0.07 µmol, 34.5 µM and 86 µM.
As for `O=C(CCCOc1ccc2ccc(=O)oc2c1)N1CCN(c2ccccc2)CC1`, the Activity in data set [1] came to 1.13 µmol. In addition, the half-inhibitory concentration (IC50) at Acetylcholinesterase [2] is 3.43 µM; at Cholinesterase, 120 µM.
`O=C(COc1ccc2ccc(=O)oc2c1)NC1CCN(Cc2ccccc2)CC1` showed a Ki at Acetylcholinesterase [3] of 1.32 µM. The Activity in data set [1] was 0.06 µmol; in data set [4], “Non-toxic”. Moreover, the 50% inhibitory concentration (IC50) against Acetylcholinesterase [2] amounted to 1.6 µM; at Cholinesterase it was 42 µM. Further, the outcome in data set [5] was Active.
As to `O=C(CCCOc1ccc2ccc(=O)oc2c1)N1CCC(O)(c2ccc(Br)cc2)CC1`, in data set [1], the Activity was determined as 0.03 µmol. Besides, the IC50 against Acetylcholinesterase [2] was found to be 73 µM; on Cholinesterase it was 180 µM.
Turning to `O=c1c(O)c(-c2ccc(O)c(O)c2)oc2cc(O)cc(O)c12`, in data set [6], the result was Active. Further, the Activity in data set [1] was determined as 10.8 µmol.
Consider `O=C(COc1ccc2ccc(=O)oc2c1)N1CCN(c2ccc(Cl)c(Cl)c2)CC1`, for which, in data set [1], the Activity is 2.01 µmol. Moreover, the IC50 on Acetylcholinesterase [2] was 26.8 µM; against Cholinesterase, 120 µM.
Take `Cc1cc(=O)oc2cc(OCCCC(=O)N3CCN(c4ccccc4)CC3)ccc12`: the Activity in data set [1] was determined as 0.07 µmol. Moreover, the results for the IC50 against Acetylcholinesterase [2] and at Cholinesterase were 20.8 µM and 68 µM, respectively.
With `Cc1cc(=O)oc2cc(OCCCC(=O)N3CCN(c4ccc(F)cc4)CC3)ccc12`, in data set [1], the Activity was 0.08 µmol. In addition, the IC50 is 41.6 µM against Acetylcholinesterase [2] and 24 µM against Cholinesterase.
